Data published in ChEMBL document CHEMBL1130319, “Preparation, DNA binding, and in vitro cytotoxicity of a pair of enantiomeric platinum(II) complexes, [(R)- and (S)-3-aminohexahydroazepine]dichloroplatinum(II). Crystal structure of the S enantiomer” (J Med Chem, 1997).

How the values were obtained:
Type in all cases: functional, cell-based
[1] = system: PC-9; experiment: In vitro cytotoxicity was determined by using cultures of human resistant lung (PC9cisR) cancer cells by SRB assay
In short: (§1)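 Cells grown in RPMI 1640/10% FCS under 7.5% CO2, 5% O2. Seeded at 5000 cells/well for 24 h, then given complexes (saline stock diluted in medium) at final 0–200 μM for 96 h. Fixed in cold 10% TCA 30 min at 4 °C, stained with 0.4% SRB in 1% acetic acid 15 min, dye solubilized in 10 mM Tris, A570. Percent of control from 4 or 6 replicates; IR50 read from curves.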

[2] = system: BL13/0; experiment: In vitro cytotoxicity was determined by using cultures of human bladder (BL13/0) cancer cells by SRB assay; in short: as §1
[3] = system: PC-9; experiment: In vitro cytotoxicity was determined by using cultures of human lung (PC9) cancer cells by SRB assay; in short: as §1
[4] = system: DU-145; experiment: In vitro cytotoxicity was determined by using cultures of human prostate (DU145) cancer cells by MTT assay
In short: (§2)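 Monolayers in RPMI 1640 with 10% FCS, 37 °C, 7.5% CO2/5% O2/85% N2. Trypsinized, 5000 cells/well, 24 h preincubation. Complexes in 0.9% NaCl saline, final 0–200 μM, 96 h exposure; washed. MTT 1 mg/mL in FCS-free medium, 4 h at 37 °C, formazan in 2-propanol, OD 570 nm. Viability % of untreated; 4 or 6 replicates; IR50 from dose-response curves.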

[5] = system: BL13/0; experiment: In vitro cytotoxicity was determined by using cultures of human bladder (BL13/0) cancer cells by MTT assay; in short: as §2
[6] = system: PC-9; experiment: In vitro cytotoxicity was determined by using cultures of human resistant lung (PC9cisR) cancer cells by MTT assay; in short: as §2
[7] = system: DU-145; experiment: In vitro cytotoxicity was determined by using cultures of human prostate (DU145) cancer cells by SRB assay; in short: as §1
[8] = system: PC-9; experiment: In vitro cytotoxicity was determined by using cultures of human lung (PC9) cancer cells by MTT assay; in short: as §2

Substance	IC50 [1] [µM]	IC50 [2] [µM]	IC50 [3] [µM]	IC50 [4] [nM]	IC50 [5] [nM]	IC50 [6] [µM]	IC50 [7] [nM]	IC50 [8] [µM]
8,8-platinumdichloro-(6R)-1,7-diazoniabicyclo[4.2.1]nonane	27.3	7.2	11	2900	1300	16	3300	5.9
CISPLATIN	> 17.5	9.5	–	1800	1900	11.7	1000	1.4
